Screening results deposited in PubChem BioAssay by Broad Institute.
KDM4C inh – inhibitors of GASC-1 (KDM4C) histone demethylase, primary screen, biochemical, single concentration HTS; hit rate 0.15% among 96,000; GST-KDM4C 2-372, H3K9me3 peptide, LANCE TR-FRET; AID 720574, 2013; Lysine-specific demethylase 4C (Homo sapiens), Q9H3R0; inhibition, % at 12.5 µM;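 active = mean replicate inhibition above about 25%, with at least 55% of replicates also reaching it, limit read from the data, passing the limit was not always enough; inconclusive = only one of those two conditions met; inactive = neither condition met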
Target sequence (Q9H3R0 2-372 limits assumed): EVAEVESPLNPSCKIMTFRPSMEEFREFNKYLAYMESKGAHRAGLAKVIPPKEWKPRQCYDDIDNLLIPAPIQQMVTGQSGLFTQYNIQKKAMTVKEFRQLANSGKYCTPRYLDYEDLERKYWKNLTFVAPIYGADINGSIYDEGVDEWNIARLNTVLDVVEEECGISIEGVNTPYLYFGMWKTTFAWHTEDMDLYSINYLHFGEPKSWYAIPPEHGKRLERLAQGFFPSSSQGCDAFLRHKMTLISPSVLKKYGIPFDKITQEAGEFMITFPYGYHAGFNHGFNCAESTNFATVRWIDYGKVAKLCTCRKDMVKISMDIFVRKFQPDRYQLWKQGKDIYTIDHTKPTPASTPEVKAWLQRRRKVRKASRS
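Material: GST-tagged GASC-1 (JMJD2C) catalytic fragment, aa 2-372 / Quantity: enzyme final amount 10 nM / Medium: HEPES buffer, pH 7.5, plus ascorbate / Doses: one test concentration per compound / Incubation: 30 min reaction, 60 min detection, RT / Measured by: LANCE TR-FRET / Read-out: inhibition from TR-FRET ratio decrease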
T cruzi growth-1 – T. cruzi intracellular proliferation inhibitors, primary screen, cell-based, beta-gal Tulahuen parasites, NIH3T3 host, luminescence | hit rate 5.9% among 77,000 | AID 624255, 2012 | inhibition, % at 8.34 µM | T. cruzi beta-gal in NIH3T3, GalScreen luminescence, 90 h;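 active = mean inhibition above about 93%, with at least 55% of replicates each passing it, limit read from the data, passing the limit was not always enough; inconclusive = only one of those two conditions holds; inactive = neither condition holds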
IDH1 R132H inh – inhibitors of IDH1 R132H reductase, primary screen, biochemical, plate reader, single point; hit rate 0.18% among 70,000; diaphorase/resazurin fluorescence, 60 min; inhibition, % at 10 µM; AID 624101, 2012; Isocitrate dehydrogenase [NADP] cytoplasmic (Homo sapiens), O75874; in the data active = inhibition above about 34%; inconclusive = no clear call, values can overlap the other calls; inactive = below about 11%;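 also: 0% = DMSO and 100% = no enzyme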
Target sequence (O75874 whole entry R132H): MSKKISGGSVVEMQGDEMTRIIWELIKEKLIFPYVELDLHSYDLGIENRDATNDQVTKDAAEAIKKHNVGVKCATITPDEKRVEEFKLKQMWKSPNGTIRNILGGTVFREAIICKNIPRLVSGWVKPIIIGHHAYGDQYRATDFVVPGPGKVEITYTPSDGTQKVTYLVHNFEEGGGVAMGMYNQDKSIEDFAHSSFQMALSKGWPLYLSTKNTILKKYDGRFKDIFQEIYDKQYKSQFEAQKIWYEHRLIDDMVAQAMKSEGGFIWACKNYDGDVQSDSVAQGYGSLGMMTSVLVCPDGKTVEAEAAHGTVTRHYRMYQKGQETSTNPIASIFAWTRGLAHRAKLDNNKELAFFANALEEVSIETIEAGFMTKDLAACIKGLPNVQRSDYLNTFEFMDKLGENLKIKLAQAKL
T cruzi growth-2 – T. cruzi intracellular proliferation inhibitors, confirmation, cell-based, NIH3T3 host, beta-gal parasite, luminescence, cherry-pick | shares compounds with T cruzi growth-1 | T. cruzi beta-gal in NIH3T3, GalScreen luminescence, 90 h | inhibition, % at 8.35 µM | hit rate 72% among 5,600;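 active = mean replicate inhibition above about 95% and at least 55% of replicates individually reaching it, limit read from the data; inconclusive = only one of the two criteria is met; inactive = neither criterion is met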
T cruzi growth-3 – inhibitors of intracellular T. cruzi replication, confirmation, NIH3T3 host cells, beta-gal parasites, cherry-pick, set 2. T. cruzi beta-gal in NIH3T3, GalScreen luminescence, 90 h. inhibition, % at 2.09 µM. hit rate 21% among 5,600. shares compounds with T cruzi growth-1. AID 651740, 2012;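 active = mean inhibition above about 95%, with at least 55% of replicates also reaching it, limit read from the data; inconclusive = meets just one of the two conditions; inactive = meets neither condition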;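 also: plate controls were neutral control median for no effect and positive control median for full effect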
NIH3T3 tox – cytotoxicity in mouse NIH/3T3 fibroblasts, confirmation, cytotoxicity control for T. cruzi proliferation inhibitor project, cell-based, cherry-pick, single point; shares compounds with T cruzi growth-1; NIH/3T3 viability, CellTiter-Glo ATP luminescence, 90 h; hit rate 14% among 5,600; cytotoxicity (signal decrease), % at 8.35 µM;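 active = mean signal decrease across replicates above about 35% based on untreated-well scatter, with enough replicates individually passing, limit read from the data; inconclusive = no rule stated though some were filed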;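 also: 0% = median of neutral control wells and 100% = median of positive control wells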
NIH3T3 tox 2 – NIH/3T3 fibroblast cytotoxicity, confirmation, cytotoxicity control, cell-based, cherry-pick, single point, set 2; shares compounds with T cruzi growth-1; NIH/3T3 viability, CellTiter-Glo ATP luminescence, 90 h; inhibition, % at 24.9 µM; hit rate 56% among 5,600; AID 651744, 2012;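 active = mean loss of cell viability signal at or above a set limit, and enough replicates individually reaching it; inconclusive = meets only the mean limit or only the replicate share; inactive = meets neither condition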;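 also: 0% = median of neutral control wells and 100% = median of positive control wells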
* marks the source's active call; other numbers are inactive results; ? = inconclusive; . = no result shown. This is one part of a sample in which hits are shown more often than they occur.

SMILES | KDM4C inh | T cruzi growth-1 | IDH1 R132H inh | T cruzi growth-2 | T cruzi growth-3 | NIH3T3 tox | NIH3T3 tox 2
COc1ccccc1S(=O)(=O)N(C)C[C@H]1Oc2cc(C#CCC3CCCC3)ccc2S(=O)(=O)N([C@H](C)CO)C[C@H]1C | 26* | 127* | . | 87 | 110* | 10 | 20
C[C@@H]1CN([C@H](C)CO)C(=O)c2cccc(NC(=O)c3ccc(-c4nccs4)cc3)c2O[C@H]1CN(C)Cc1ccc(C(=O)Nc2ccccc2N)cc1 | -1 | 72 | 0 | . | . | . | .
C[C@@H]1CN([C@@H](C)CO)S(=O)(=O)c2ccc(Br)cc2O[C@H]1CN(C)Cc1cccc(F)c1 | 2 | ? | . | 98* | 92 | 53* | 107*
COc1ccc(OC)c(NC(=O)CSc2nnc(-c3ccc(Cl)cc3Cl)n2C)c1 | . | . | -1 | . | . | . | .
COc1cccc(-c2ccc3c(c2)O[C@@H](CN(C)C(=O)C2CCCCC2)[C@H](C)CN([C@@H](C)CO)S3(=O)=O)c1 | -1 | 112* | . | 105* | 74 | 19 | 90*
COc1ccc(Cl)cc1NC(=O)CSc1nc2ccc(NC(=O)c3ccc(C)cc3)cc2s1 | . | . | 0 | . | . | . | .
COc1ccc(CN(C)C[C@@H]2OCCCC[C@H](C)Oc3ccc(NC(=O)Nc4cccc5ccccc45)cc3C(=O)N([C@@H](C)CO)C[C@@H]2C)cc1 | -1 | ? | -6 | 103* | 96* | 25 | 103*
O=C(C1CCC1)N1CCCCN2[C@H](C1)[C@@H](c1ccc(-c3cccc(F)c3)cc1)[C@@H]2CO | . | 29 | . | . | . | . | .
CCn1c(SCC(=O)c2cccc([N+](=O)[O-])c2)nnc1-c1ccc(Cl)cc1 | . | . | 0 | . | . | . | .
CC(C)(C)C1CCc2c(sc(NC(=O)CSc3n[nH]c(-c4ccco4)n3)c2C#N)C1 (stereo not given) | . | . | 0 | . | . | . | .
Cc1ccc(-c2ccc3c(c2)O[C@H](CN(C)C(=O)C2CCC2)[C@@H](C)CN([C@H](C)CO)S3(=O)=O)cc1 | -1 | 57 | . | . | . | . | .
C[C@@H]1CN([C@@H](C)CO)S(=O)(=O)c2ccc(C#CCN(C)C)cc2O[C@H]1CN(C)Cc1cccnc1 | 1 | 98* | 0 | 108* | 103* | 14 | 43*
Cc1cc(Nc2ccccc2NC(=O)c2ccc([N+](=O)[O-])cc2)n(-c2ccccc2)n1 | . | . | 0 | . | . | . | .
COc1ccc(-n2c(SCC(=O)N3CCOCC3)nnc2-c2ccc(Cl)cc2)cc1 | . | . | 0 | . | . | . | .
C[C@H]1CN([C@@H](C)CO)S(=O)(=O)c2ccc(C3=CCCCC3)cc2O[C@H]1CN(C)C(=O)Cc1ccncc1 | 2 | 98* | . | 99* | 68 | 37* | 36*
C[C@@H]1CCCCO[C@@H](CN(C)S(=O)(=O)c2ccccc2)[C@H](C)CN([C@H](C)CO)C(=O)c2cc(NS(=O)(=O)c3ccc(Cl)cc3)ccc2O1 | -4 | 110* | . | 101* | ? | -9 | 11
Cc1sc(NC(=O)COc2ccc(Cl)cc2Br)c(C(N)=O)c1C | . | . | 0 | . | . | . | .
COc1ccc2c(c1)c(/C=C/c1nc3ccc(I)cc3c(=O)n1CCCO)c(C)n2C | . | . | 0 | . | . | . | .
COc1ccc(NC(=O)N(C)C[C@@H]2Oc3cc(-c4cccc(C(=O)N(C)C)c4)ccc3S(=O)(=O)N([C@@H](C)CO)C[C@@H]2C)cc1 | 2 | . | -3 | . | . | . | .
C[C@H]1CN([C@@H](C)CO)C(=O)c2cc(NC(=O)Cc3cn(C)c4ccccc34)ccc2O[C@H]1CN(C)Cc1ccc(C(F)(F)F)cc1 | -1 | ? | 0 | 101* | 47 | -10 | 34
O=C(c1cccc(F)c1)N1CCCCN2[C@H](C1)[C@H](c1ccc(-c3ccccc3)cc1)[C@@H]2CO | -2 | 73 | . | . | . | . | .
C/C=C/c1ccc2c(c1)O[C@@H](CN(C)C(=O)Nc1ccc(C(F)(F)F)cc1)[C@@H](C)CN([C@@H](C)CO)S2(=O)=O | 0 | 81 | 1 | . | . | . | .
C[C@@H]1CN([C@@H](C)CO)C(=O)c2cc(C3=CCCCC3)cnc2O[C@@H]1CN(C)Cc1ccccc1 | 0 | ? | -1 | 100* | 33 | -9 | 48*
C[C@@H]1CN([C@H](C)CO)C(=O)c2cc(NC(=O)Nc3ccc(C(F)(F)F)cc3)ccc2O[C@H]1CN(C)S(=O)(=O)c1cccs1 | -1 | -27 | . | . | . | . | .
C[C@H]1CN([C@@H](C)CO)S(=O)(=O)c2ccc(C3=CCCC3)cc2O[C@H]1CN(C)S(=O)(=O)c1ccc(F)cc1 | 0 | 121* | -28 | 106* | 90 | 16 | 1
SMILES | KDM4C inh | T cruzi growth-1 | IDH1 R132H inh | T cruzi growth-2 | T cruzi growth-3 | NIH3T3 tox | NIH3T3 tox 2
C[C@H]1CCCCO[C@@H](CN(C)Cc2ccccc2)[C@@H](C)CN([C@@H](C)CO)C(=O)c2cc(NC(=O)Nc3ccc(F)cc3)ccc2O1 | -3 | 84 | 0 | . | . | . | .
COc1ccc(NC(=O)Cc2nc(-c3ccc(OC)cc3)cs2)cc1 | . | . | 0 | . | . | . | .
C[C@H](CO)N1C[C@H](C)[C@H](CN(C)C(=O)Nc2ccc(C(F)(F)F)cc2)Oc2ccc(NC(=O)C3CCCCC3)cc2C1=O | -3 | ? | 1 | 100* | 33 | 44* | 52*
C[C@@H]1CN([C@@H](C)CO)S(=O)(=O)c2ccc(Br)cc2O[C@H]1CN(C)Cc1cccnc1 | 0 | . | ? | . | . | . | .
C[C@H](CO)N1C[C@H](C)[C@H](CN(C)Cc2ccc(C(F)(F)F)cc2)Oc2ccc(NC(=O)Cc3ccccc3)cc2CC1=O | 0 | 85 | . | . | . | . | .
COc1ccc(CC(=O)Nc2ccc(NC(=O)c3ccco3)cc2)cc1OC | . | . | 0 | . | . | . | .
CCC(=O)N1C[C@H]2[C@@H](c3ccccc31)[C@@H](CO)N2C(=O)CC | -1 | 60 | . | . | . | . | .
COc1c2c(c(O)c3c(=O)c4c(OC)c(O)ccc4oc13)C1CCCC(C)(O2)O1 (stereo not given) | . | . | 1 | . | . | . | .
C[C@@H]1CN([C@@H](C)CO)C(=O)c2cc(NS(=O)(=O)c3cccs3)ccc2O[C@@H](C)CCCCO[C@H]1CN(C)C(=O)Nc1cccc2ccccc12 | 0 | 63 | . | . | . | . | .
CCn1c2ccccc2n2c(SCCOc3ccc(C)cc3)nnc12 | . | . | 0 | . | . | . | .
CS(=O)(=O)N1N=C(c2cccc(NS(=O)(=O)c3ccccc3)c2)CC1c1ccco1 (stereo not given) | . | . | -1 | . | . | . | .
C[C@@H]1CN([C@H](C)CO)S(=O)(=O)c2ccc(/C=C/c3ccccc3)cc2O[C@H]1CN(C)C(=O)Nc1cccc(F)c1 | -2 | 123* | 0 | 96* | 99* | 73* | 102*
C[C@@H]1CN([C@H](C)CO)C(=O)c2cc(NC(=O)NC3CCCCC3)ccc2O[C@@H](C)CCCCO[C@H]1CN(C)C(=O)Nc1ccc(C(F)(F)F)cc1 | 0 | . | 0 | . | . | . | .
COc1cc([N+](=O)[O-])cc(CN2CCN(CCO)CC2)c1O | . | . | 0 | . | . | . | .
COc1cc(OC)c2c(=O)c(OC)c(-c3ccccc3)oc2c1 | . | . | 0 | . | . | . | .
